The results in this text go back to ChEMBL document CHEMBL1926594, “Molecular modeling studies, synthesis, configurational stability and biological activity of 8-chloro-2,3,5,6-tetrahydro-3,6-dimethyl-pyrrolo[1,2,3-de]-1,2,4-benzothiadiazine 1,1-dioxide” (Bioorg Med Chem, 2011).

Data set [1] in a line: Chemical stability of compound assessed as compound hydrolysis at pH 2.2 at 37.5 degC after 90 mins. It counts as physicochemical. The settings on record: buffer, pH 2.2, 1.5 h. The procedure, abridged:
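(3*,6R) epimeric mixture held on reactor column in chloroacetate buffer (ionic strength 0.01, pH 2.20) at 37.5 °C for up to 90 min. Hydrolysis checked by the sf-BD-rHPLC method: Chiralcel OD-R separative column at 0 °C, water/acetonitrile 50:50 (v/v) eluent.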

Data set [2] is described as follows: Configurational stability of compound in water-acetonitrile assessed as forward rate epimerization at 5 degC by dynamic HPLC analysis. The data set is classed as physicochemical. The settings on record: buffer. The procedure, abridged: (§1)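 Dynamic HPLC on the (3*,6R) epimeric mixture: isocratic Chiralcel OD-R column, water/acetonitrile 50:50 (v/v), run at temperatures of 5-37 °C. Sample at 100 μg/mL final, 20 μL injected, UV detection at 254 nm. Interconversion rate constants obtained from elution profiles by integration of the interconverting peak areas.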

Data set [3] is described as follows: Configurational stability of compound in water-acetonitrile assessed as forward rate epimerization at 25 degC by dynamic HPLC analysis. The data set is classed as physicochemical. The settings on record: buffer. Summed up:
as §1

Data set [4] in a line: Configurational stability of compound in water-acetonitrile assessed as forward rate epimerization at 37 degC by dynamic HPLC analysis. It counts as physicochemical. The settings on record: buffer. The procedure, abridged: as §1
A short description of data set [5]: Configurational stability of compound in water-acetonitrile assessed as backward rate epimerization at 5 degC by dynamic HPLC analysis. It counts as physicochemical. Particulars: buffer. The procedure, abridged: as §1
The nature of data set [6]: Configurational stability of compound in water-acetonitrile assessed as backward rate epimerization at 25 degC by dynamic HPLC analysis. Particulars: buffer. It counts as physicochemical. The procedure, abridged: as §1
Data set [7] in a line: Configurational stability of compound in water-acetonitrile assessed as backward rate epimerization at 37 degC by dynamic HPLC analysis. It counts as physicochemical. The settings on record: buffer. The procedure, abridged:
as §1

A short description of data set [8]: Configurational stability of compound in water-acetonitrile assessed as forward equilibrium rate epimerization at 5 degC by dynamic HPLC analysis. It counts as physicochemical. The settings on record: buffer. The procedure, abridged: as §1
The nature of data set [9]: Configurational stability of compound in water-acetonitrile assessed as forward equilibrium rate epimerization at 25 degC by dynamic HPLC analysis. Particulars: buffer. It counts as physicochemical. Summed up:
as §1

The nature of data set [10]: Configurational stability of compound in water-acetonitrile assessed as forward equilibrium rate epimerization at 37 degC by dynamic HPLC analysis. It counts as physicochemical. Particulars: buffer. Summed up:
as §1

Data set [11] in a line: Configurational stability of compound in water-acetonitrile assessed as forward rate equilibrium epimerization at pH 2.2 using C-8 column by stopped flow bidimensional recycling HPLC. The data set is classed as physicochemical. Particulars: buffer. The procedure, abridged:
(§2)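 Stopped-flow bidimensional recycling HPLC on the (3*,6R) epimeric mixture. Epimers separated on Chiralcel OD-R at 0 °C with water/acetonitrile 50:50 (v/v). One epimer is trapped on a Supelcosil LC-8 (C8) reactor column and epimerizes at 37.5 °C in chloroacetate buffer pH 2.20 or phosphate buffer pH 7.00 (ionic strength 0.01). Column recooled to 0 °C, epimers re-separated, n = 4. Rate constants from first-order reversible kinetics.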

Data set [12] in a line: Configurational stability of compound in water-acetonitrile assessed as forward rate equilibrium epimerization at pH 7 using C-8 column by stopped flow bidimensional recycling HPLC. The data set is classed as physicochemical. Particulars: buffer. The procedure, abridged: as §2
Data set [13] can be described thus: Configurational stability of compound in water-acetonitrile assessed as backward rate equilibrium epimerization at pH 2.2 using C-8 column by stopped flow bidimensional recycling HPLC. The settings on record: buffer. It counts as physicochemical. Summed up: as §2
Data set [14] can be described thus: Configurational stability of compound in water-acetonitrile assessed as backward rate equilibrium epimerization at pH 7 using C-8 column by stopped flow bidimensional recycling HPLC. The data set is classed as physicochemical. Particulars: buffer. The procedure, abridged: as §2
Data set [15] can be described thus: Configurational stability of compound in water-acetonitrile assessed as forward rate epimerization at pH 2.2 using C-8 column by stopped flow bidimensional recycling HPLC. It counts as physicochemical. Particulars: buffer. The procedure, abridged:
as §2

The nature of data set [16]: Configurational stability of compound in water-acetonitrile assessed as forward rate epimerization at pH 7 using C-8 column by stopped flow bidimensional recycling HPLC. The settings on record: buffer. It counts as physicochemical. Summed up: as §2
Data set [17] in a line: Configurational stability of compound in water-acetonitrile assessed as backward rate epimerization at pH 2.2 using C-8 column by stopped flow bidimensional recycling HPLC. Particulars: buffer. It counts as physicochemical. Summed up: as §2
Data set [18] is described as follows: Configurational stability of compound in water-acetonitrile assessed as backward rate epimerization at pH 7 using C-8 column by stopped flow bidimensional recycling HPLC. It counts as physicochemical. Particulars: buffer. The procedure, abridged: as §2
Data set [19] can be described thus: Configurational stability of compound in water-acetonitrile assessed as forward rate equilibrium epimerization at pH 2.2 using IAM column by stopped flow bidimensional recycling HPLC. It counts as physicochemical. The settings on record: artificial membrane. The procedure, abridged:
(§3)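 sf-BD-rHPLC with an IAM-based reactor column. (3*,6R) epimers separated on Chiralcel OD-R at 0 °C using water/acetonitrile 50:50 (v/v). Trapped epimer interconverts at 37.5 °C in chloroacetate buffer pH 2.20 or phosphate buffer pH 7.00 (ionic strength 0.01), then is re-separated at 0 °C, n = 4. Forward, backward and equilibrium rate constants derived from peak areas.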

Data set [20] can be described thus: Configurational stability of compound in water-acetonitrile assessed as forward rate equilibrium epimerization at pH 7 using IAM column by stopped flow bidimensional recycling HPLC. The data set is classed as physicochemical. Particulars: artificial membrane. Summed up:
as §3

Data set [21] in a line: Configurational stability of compound in water-acetonitrile assessed as backward rate equilibrium epimerization at pH 2.2 using IAM column by stopped flow bidimensional recycling HPLC. The data set is classed as physicochemical. Particulars: artificial membrane. The procedure, abridged: as §3
Data set [22] is described as follows: Configurational stability of compound in water-acetonitrile assessed as backward rate equilibrium epimerization at pH 7 using IAM column by stopped flow bidimensional recycling HPLC. It counts as physicochemical. Particulars: artificial membrane. Summed up: as §3
The nature of data set [23]: Configurational stability of compound in water-acetonitrile assessed as forward rate epimerization at pH 2.2 using IAM column by stopped flow bidimensional recycling HPLC. It counts as physicochemical. The settings on record: artificial membrane. The procedure, abridged:
as §3

Data set [24] can be described thus: Configurational stability of compound in water-acetonitrile assessed as forward rate epimerization at pH 7 using IAM column by stopped flow bidimensional recycling HPLC. The settings on record: artificial membrane. It counts as physicochemical. The procedure, abridged: as §3
Data set [25] can be described thus: Configurational stability of compound in water-acetonitrile assessed as backward rate epimerization at pH 2.2 using IAM column by stopped flow bidimensional recycling HPLC. The data set is classed as physicochemical. The settings on record: artificial membrane. Summed up: as §3
A short description of data set [26]: Configurational stability of compound in water-acetonitrile assessed as backward rate epimerization at pH 7 using IAM column by stopped flow bidimensional recycling HPLC. The data set is classed as physicochemical. Particulars: artificial membrane. Summed up:
as §3

The nature of data set [27]: Configurational stability of compound assessed as half life using C-8 column by stopped flow bidimensional recycling HPLC. The data set is classed as physicochemical. Particulars: C-8 column (stationary phase). The procedure, abridged:
as §2

A short description of data set [28]: Configurational stability of compound assessed as half life using IAM column by stopped flow bidimensional recycling HPLC. The data set is classed as physicochemical. The settings on record: IAM column (stationary phase). Summed up:
as §3

Data set [29] has as its system DIV7-10. The experiment in a line: Positive allosteric modulation activity at AMPA receptor in Sprague-Dawley rat cortical neuronal DIV7-10 cells assessed as increase in kainate induced currents at 100 uM by patch clamp electrophysiological method. It counts as cell-based. The procedure, abridged: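 Cortical neurons from newborn Sprague–Dawley rats: trypsin-dispersed, plated on poly-L-lysine and switched to BME/Neurobasal with B27 after 24 h, with 1 µM Ara-C added at DIV5. Whole-cell voltage-clamp at room temperature on DIV7-10 cells. Kainate-evoked currents recorded with co-application of epimeric mixture at 100 µM. Potentiation given as mean ± SE, n = 4.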
In general terms: Patch clamp records ionic current or voltage across a cell membrane.

In the case of `CC1CN2c3c1cc(Cl)cc3S(=O)(=O)NC2C` (stereo not given), in data set [1], the Stability result was “Stable”.

Regarding `CC1NS(=O)(=O)c2cc(Cl)cc3c2N1C[C@@H]3C` (mixture of isomers), the K came to 0.17 ×10⁻⁴ /s in [2]; 1.11 ×10⁻⁴ /s in [3]; 1.28 ×10⁻⁴ /s in data set [4]; 0.06 ×10⁻⁴ /s in data set [5]; 0.76 ×10⁻⁴ /s in data set [6]; 0.71 ×10⁻⁴ /s in data set [7]. Besides, the K in [8] is 0.23 ×10⁻⁴ /s; in data set [9], 1.87 ×10⁻⁴ /s; in [10], 1.99 ×10⁻⁴ /s; in data set [11], 6.68 ×10⁻⁴ /s; in data set [12], 5.9 ×10⁻⁴ /s; in data set [13], 6.52 ×10⁻⁴ /s. Moreover, the K in [14] turned out to be 7.77 ×10⁻⁴ /s; in data set [15], 4.61 ×10⁻⁴ /s; in [16], 4.49 ×10⁻⁴ /s; in [17] it was 2.26 ×10⁻⁴ /s; in data set [18], 2.34 ×10⁻⁴ /s; in [19], 10.7 ×10⁻⁴ /s. Besides, the K is reported as 7.2 ×10⁻⁴ /s in [20]; 9.63 ×10⁻⁴ /s in data set [21]; 8.93 ×10⁻⁴ /s in data set [22]; 6.68 ×10⁻⁴ /s in [23]; 5.3 ×10⁻⁴ /s in [24]; 3.48 ×10⁻⁴ /s in data set [25]. Also, in data set [26], the K amounted to 2.75 ×10⁻⁴ /s. The half-life in [27] and in data set [28] was 10 min throughout. Also, the Activity in [29] stood at 112%.

Consider `CC1NS(=O)(=O)c2cc(Cl)cc3c2N1C[C@H]3C` (mixture of isomers), for which the Activity in data set [29] worked out at 250%.

Broadly, the half-life is the time in which the quantity being followed falls by half.
